Source: ChEMBL document CHEMBL4680345, “Thioether-linked dihydropyrrol-2-one analogues as PqsR antagonists against antibiotic resistant Pseudomonas aeruginosa” (Bioorg Med Chem, 2021)
pIC50: −log10 of the molar value. Active and inactive are the calls of the source. No cut-off for these calls is given here.

What was measured:
[1] = test system: Pseudomonas aeruginosa PAO1; experiment: Inhibition of PqsR in Pseudomonas aeruginosa PAO1 harboring GFP fused pqsA at 125 ug/ml measured every 15 mins for 6 to 8 hrs by reporter assay relative to control; conditions: dose 125.0 µg/ml, time 6-8 hrs
How it was run: (§1)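 PAO1 carrying PqsR-regulated pqsA promoter–gfp fusion; overnight culture in Mueller Hinton broth exposed to serially diluted compounds (40 mM DMSO stocks, diluted in medium) at 37 °C with intermittent shaking. GFP fluorescence and OD600 read every 15 min for at least 6–8 h; fluorescence normalised to OD600. Negative control: medium with 1.25% DMSO. Run in triplicate.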

Pseudomonas aeruginosa [2] = experiment: Antibiofilm activity against Pseudomonas aeruginosa PAO1 assessed as decrease in bacterial co-aggregation at 150 to 400 uM measured after 24 hrs by phase contrast microscopic analysis; assay type: functional, organism-based; conditions: dose 150-400 µM
How it was run: (§2)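 Overnight TSB cultures resuspended to OD600 0.1 ± 0.02 in TSB. Biofilms grown 24 h at 37 °C, 100 rpm with compound at 250 µM or DMSO control. Washed twice with PBS to remove loosely adhered cells. Imaged by phase contrast microscopy to assess biofilm morphology and aggregation.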

Pseudomonas aeruginosa [3] = experiment: Antibiofilm activity against Pseudomonas aeruginosa ATCC 25619 assessed as decrease in bacterial co-aggregation at 150 to 400 uM measured after 24 hrs by phase contrast microscopic analysis; assay type: functional, organism-based; conditions: dose 150-400 µM; how it was run: as §2
Pseudomonas aeruginosa [4] = experiment: Antibiofilm activity against Pseudomonas aeruginosa PAO1 assessed as reduction in biomass at 250 to 400 uM measured after 48 hrs by crystal violet staining based assay relative to control; assay type: functional; conditions: dose 250-400 µM
How it was run: (§3)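 Biofilms started from TSB-grown cultures at OD600 0.1 ± 0.02 with compound (250 and 400 µM) or DMSO control. Incubated 48 h at 37 °C, 100 rpm, then washed with PBS. Stained with 0.1% (w/v) crystal violet for 1 h at 37 °C, 150 rpm, washed three times and dried. Dye dissolved in 80% ethanol and read at OD550. Biomass expressed as % decrease versus DMSO control, set at 100%.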

[5] = Inhibition of planktonic growth of Pseudomonas aeruginosa PAO1 up to 125 ug/ml incubated for 24 hrs; conditions: dose <=125 µg/ml
How it was run: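 PAO1 at 5×10^5 CFU/mL in MHB. Compound added from 10 mg/mL DMSO stock, up to 125 µg/mL final. Incubated 24 h at 37 °C with intermittent agitation, OD600 read every 15 min. DMSO (1.25%) as control. One experiment per compound with three technical replicates.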

Pseudomonas aeruginosa [6] = experiment: Antibiofilm activity against Pseudomonas aeruginosa ATCC 25619 assessed as decrease in bacterial co-aggregation at 150 to 400 uM measured […] by microscopic analysis (reference value: 23 %); assay type: functional; set-up: scale not given: the % may be the effect or the level left; conditions: dose 150-400 µM
[7] = Inhibition of PqsR in Pseudomonas aeruginosa PAO1 harboring GFP fused pqsA measured every 15 mins for 6 to 8 hrs by reporter assay; how it was run: as §1
Pseudomonas aeruginosa [8] = experiment: Antibiofilm activity against Pseudomonas aeruginosa PAO1 assessed as decrease in bacterial co-aggregation at 150 to 400 uM measured […] by microscopic analysis (reference value: 26 %); assay type: functional; set-up: scale not given: the % may be the effect or the level left; conditions: dose 150-400 µM
Pseudomonas aeruginosa [9] = experiment: Antibiofilm activity against Pseudomonas aeruginosa ATCC 25619 assessed as reduction in biomass at 250 to 400 uM measured after 48 hrs by crystal violet staining based assay relative to control; assay type: functional; conditions: dose 250-400 µM; how it was run: as §3

Structure (SMILES) | inhibition [1] | also measured
O=C1C=C(c2ccccc2F)/C(=C/Sc2ccc(Cl)cc2)N1 | 55% | 
CCCS/C=C1\NC(=O)C=C1c1ccccc1 | 20% | 
O=C1C=C(c2ccc(Cl)cc2)/C(=C/Sc2ccc(Cl)cc2)N1 | 36% | 
CCCS/C=C1\NC(=O)C=C1c1ccc(Br)cc1 | 62% | Activity (Pseudomonas aeruginosa [2]): Active; Activity (Pseudomonas aeruginosa [3]): Active; inhibition (INH) (Pseudomonas aeruginosa [4]): 20%; growth inhibition (GI) [5]: Non-Toxic; Activity (Pseudomonas aeruginosa [6]): 11%; pIC50 [7]: 4.00; Activity (Pseudomonas aeruginosa [8]): 13%; inhibition (INH) (Pseudomonas aeruginosa [9]): 20%
O=C1C=C(c2ccc(Br)cc2)/C(=C/Sc2ccc(Cl)cc2)N1 | 33% | 
O=C1C=C(c2ccccc2F)/C(=C/Sc2ccccc2)N1 | 42% | 
O=C1C=C(c2ccc(Br)cc2)/C(=C/Sc2ccccc2)N1 | 52% | 
O=C1C=C(c2cccc(F)c2)/C(=C/Sc2ccccn2)N1 | 47% | 
CCCS/C=C1\NC(=O)C=C1c1ccc(Cl)cc1 | 59% | pIC50 [7]: 4.05
CCCS/C=C1\NC(=O)C=C1c1ccccc1F | 7% | 
O=C1C=C(c2ccc(Br)cc2)/C(=C/Sc2ccccn2)N1 | 20% | 
O=C1C=C(c2ccccc2)/C(=C/Sc2ccc(Cl)cc2)N1 | 43% | 
O=C1C=C(c2ccc(F)cc2)/C(=C/Sc2ccccc2)N1 | 45% | 
O=C1C=C(c2ccccc2)/C(=C/Sc2ccccn2)N1 | 53% | 
O=C1C=C(c2ccccc2F)/C(=C/Sc2ccccn2)N1 | 40% | 
O=C1C=C(c2ccccc2)/C(=C/Sc2ccccc2)N1 | 52% | 
O=C1C=C(c2ccc(F)cc2)/C(=C/Sc2ccc(Cl)cc2)N1 | 46% | 
O=C1C=C(c2ccc(F)cc2)/C(=C/Sc2ccccn2)N1 | 63% | Activity (Pseudomonas aeruginosa [2]): Active; Activity (Pseudomonas aeruginosa [3]): Active; inhibition (INH) (Pseudomonas aeruginosa [4]): 20%; growth inhibition (GI) [5]: Non-Toxic; Activity (Pseudomonas aeruginosa [6]): 11%; pIC50 [7]: 4.49; Activity (Pseudomonas aeruginosa [8]): 13%; inhibition (INH) (Pseudomonas aeruginosa [9]): 20%
O=C1C=C(c2ccc(Cl)cc2)/C(=C/Sc2ccccc2)N1 | 45% | 
O=C1C=C(c2ccc(Cl)cc2)/C(=C/Sc2ccccn2)N1 | 18% | 
